Assays:
Settings in all cases: in vivo
[1] = system: Rattus norvegicus; test: The biodistribution of the [125I]-labeled compound in rats after intravenous injection was evaluated in adrenal at 0.25 hrs; value ranges from 0.84-0.91 (ID.kg/g); type: ADME, organism-based
Summary of the method: (§1)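 Male Sprague-Dawley rats (250–300 g) under ether anesthesia were given an iv injection of no-carrier-added 125I-labelled agent (10–15 μCi in 0.1 mL saline). The agent was iodinated with chloramine-T in acetate buffer and purified by C-18 HPLC. Groups of N = 3 were killed at 0.25, 1 and 4 h. Blood and tissues were weighed and γ-counted. Values are % ID·kg/g, mean (range).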

[2] = system: Rattus norvegicus; test: The biodistribution of the [125I]-labeled compound in rats after intravenous injection was evaluated in adrenal at 1.00 hrs; value ranges from 0.78-1.46 (ID.kg/g); type: ADME, organism-based; summary of the method: as §1
[3] = system: Rattus norvegicus; test: The biodistribution of the [125I]-labeled compound in rats after intravenous injection was evaluated in adrenal at 4.00 hrs; value ranges from 1.09-1.22 (ID.kg/g); type: ADME, organism-based; summary of the method: as §1
[4] = system: Rattus norvegicus; test: The biodistribution of the [125I]-labeled compound in rats after intravenous injection was evaluated in blood at 0.25 hrs (ID.kg/g); type: ADME, organism-based; summary of the method: as §1
[5] = system: Rattus norvegicus; test: The biodistribution of the [125I]-labeled compound in rats after intravenous injection was evaluated in blood at 1.00 hrs (ID.kg/g); type: ADME, organism-based; summary of the method: as §1
[6] = system: Rattus norvegicus; test: The biodistribution of the [125I]-labeled compound in rats after intravenous injection was evaluated in blood at 4.00 hrs (ID.kg/g); type: ADME, organism-based; summary of the method: as §1
[7] = system: Rattus norvegicus; test: The biodistribution of the [125I]-labeled compound in rats after intravenous injection was evaluated in brain at 0.25 hrs; value ranges from 0.10-0.16 (ID.kg/g); type: ADME, organism-based; summary of the method: as §1
[8] = system: Rattus norvegicus; test: The biodistribution of the [125I]-labeled compound in rats after intravenous injection was evaluated in heart at 0.25 hrs (ID.kg/g); type: ADME, organism-based; summary of the method: as §1
[9] = system: Rattus norvegicus; test: The biodistribution of the [125I]-labeled compound in rats after intravenous injection was evaluated in heart at 1.00 hrs; value ranges from 0.14-0.18 (ID.kg/g); type: ADME, organism-based
Summary of the method: (§2)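 Male Sprague-Dawley rats (250–300 g), under ether anesthesia, given 10–15 μCi of the NCA ¹²⁵I-labeled agent iv in 0.1 mL saline. Groups of N = 3 were killed at 0.25, 1 or 4 h. Blood and tissues were removed, weighed and counted in a γ-well scintillation counter. Values are mean % ID·kg/g (range).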

[10] = system: Rattus norvegicus; test: The biodistribution of the [125I]-labeled compound in rats after intravenous injection was evaluated in lung at 4.00 hrs; value ranges from 0.53-0.59 (ID.kg/g); type: ADME, organism-based
Summary of the method: (§3)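 Male Sprague-Dawley rats (250–300 g) under ether anesthesia given iv 0.1 mL saline containing 10–15 μCi of NCA ¹²⁵I-labeled agent (chloramine-T iodination, HPLC-purified). Groups of 3 killed at 0.25, 1 and 4 h. Blood and tissues excised, weighed and γ-counted. Values are mean (range) of % injected dose × body mass (kg) per gram of tissue.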

[11] = system: Rattus norvegicus; test: The biodistribution of the [125I]-labeled compound in rats after intravenous injection was evaluated in muscle at 0.25 hrs (ID.kg/g); type: ADME, organism-based, Muscle tissue; summary of the method: as §3
[12] = system: Rattus norvegicus; test: The biodistribution of the [125I]-labeled compound in rats after intravenous injection was evaluated in muscle at 4.00 hrs (ID.kg/g); type: ADME, organism-based, Muscle tissue; summary of the method: as §3
[13] = system: Rattus norvegicus; test: The biodistribution of the [125I]-labeled compound in rats after intravenous injection was evaluated in thyroid at 1.00 hrs; value ranges from 1.41-1.72 (ID.kg/g); type: ADME, organism-based, Thyroid gland; summary of the method: as §3
[14] = system: Rattus norvegicus; test: The biodistribution of the [125I]-labeled compound in rats after intravenous injection was evaluated in thyroid at 4.00 hrs; value ranges from 2.64-2.80 (ID.kg/g); type: ADME, organism-based, Thyroid gland; summary of the method: as §3
[15] = system: Rattus norvegicus; test: The biodistribution of the [125I]-labeled compound in rats after intravenous injection was evaluated in thyroid at 0.25 hrs; value ranges from 1.44-2.04 (ID.kg/g); type: ADME, organism-based, Thyroid gland; summary of the method: as §3
[16] = system: Rattus norvegicus; test: The biodistribution of the [125I]-labeled compound in rats after intravenous injection was evaluated in fat at 0.25 hr (ID. kg/g); type: ADME, organism-based, Adipose tissue; summary of the method: as §1
[17] = system: Rattus norvegicus; test: The biodistribution of the [125I]-labeled compound in rats after intravenous injection was evaluated in fat at 1.00 hrs (ID.kg/g); type: ADME, organism-based, Adipose tissue; summary of the method: as §1
[18] = system: Rattus norvegicus; test: The biodistribution of the [125I]-labeled compound in rats after intravenous injection was evaluated in brain at 1.00 hrs; value ranges from 0.08-0.10 (ID.kg/g); type: ADME, organism-based; summary of the method: as §1
[19] = system: Rattus norvegicus; test: The biodistribution of the [125I]-labeled compound in rats after intravenous injection was evaluated in brain at 4.00 hrs (ID.kg/g); type: ADME, organism-based; summary of the method: as §1
[20] = system: Rattus norvegicus; test: The biodistribution of the [125I]-labeled compound in rats after intravenous injection was evaluated in fat at 4.00 hrs; value ranges from 0.02-0.04 (ID.kg/g); type: ADME, organism-based, Adipose tissue; summary of the method: as §1
[21] = system: Rattus norvegicus; test: The biodistribution of the [125I]-labeled compound in rats after intravenous injection was evaluated in kidney at 1.00 hrs; value ranges from 0.35-0.42 (ID.kg/g); type: ADME, organism-based; summary of the method: as §2
[22] = system: Rattus norvegicus; test: The biodistribution of the [125I]-labeled compound in rats after intravenous injection was evaluated in kidney at 4.00 hrs; value ranges from. 28-0.30(ID.kg/g); type: ADME, organism-based; summary of the method: as §2
[23] = system: Rattus norvegicus; test: The biodistribution of the [125I]-labeled compound in rats after intravenous injection was evaluated in liver at 0.25 hr; value ranges from; value ranges from 0.45-0.60 (ID.kg/g); type: ADME, organism-based; summary of the method: as §2
[24] = system: Rattus norvegicus; test: The biodistribution of the [125I]-labeled compound in rats after intravenous injection was evaluated in liver at 1.00 hr 0.46-0.90 (ID.kg/g); type: ADME, organism-based; summary of the method: as §2
[25] = system: Rattus norvegicus; test: The biodistribution of the [125I]-labeled compound in rats after intravenous injection was evaluated in liver at 4.00 hrs (ID.kg/g); type: ADME, organism-based; summary of the method: as §2
[26] = system: Rattus norvegicus; test: The biodistribution of the [125I]-labeled compound in rats after intravenous injection was evaluated in lung at 0.25 hrs; value ranges from 1.0-1.14 (ID.kg/g); type: ADME, organism-based; summary of the method: as §2
[27] = system: Rattus norvegicus; test: The biodistribution of the [125I]-labeled compound in rats after intravenous injection was evaluated in lung at 1.00 hrs; value ranges from 0.65-0.85 (ID.kg/g); type: ADME, organism-based; summary of the method: as §2
[28] = system: Rattus norvegicus; test: The biodistribution of the [125I]-labeled compound in rats after intravenous injection was evaluated in kidney at 0.25 hr; value ranges from 0.35-0.39 (ID.kg/g); type: ADME, organism-based; summary of the method: as §2
[29] = system: Rattus norvegicus; test: The biodistribution of the [125I]-labeled compound in rats after intravenous injection was evaluated in heart at 4.00 hrs; value ranges from 0.11-0.13 (ID.kg/g); type: ADME, organism-based; summary of the method: as §2
[30] = system: Rattus norvegicus; test: The biodistribution of the [125I]-labeled compound in rats after intravenous injection was evaluated in muscle at 1.00 hrs (ID.kg/g); type: ADME, organism-based, Muscle tissue; summary of the method: as §3

CCCCCCN1CCN(c2ccc(I)cc2)CC1
Biodistribution [1]: 0.91%
Biodistribution [2]: 1.46%
Biodistribution [3]: 1.22%
Biodistribution [4]: 0.01 % ID·kg/g
Biodistribution [5]: 0.01 % ID·kg/g
Biodistribution [6]: 0.01 % ID·kg/g
Biodistribution [7]: 0.16%
Biodistribution [8]: 0.24%
Biodistribution [9]: 0.18%
Biodistribution [10]: 0.59%
Biodistribution [11]: 0.03 % ID·kg/g
Biodistribution [12]: 0.02 %ID·kg/g
Biodistribution [13]: 1.72%
Biodistribution [14]: 2.8%
Biodistribution [15]: 2.04%
Biodistribution [16]: 0.01 % ID·kg/g
Biodistribution [17]: 0.02 % ID·kg/g
Biodistribution [18]: 0.1%
Biodistribution [19]: 0.09%
Biodistribution [20]: 0.04%
Biodistribution [21]: 0.42%
Biodistribution [22]: 0.3%
Biodistribution [23]: 0.6%
Biodistribution [24]: 0.9%
Biodistribution [25]: 0.78%
Biodistribution [26]: 1.14%
Biodistribution [27]: 0.85%
Biodistribution [28]: 0.39%
Biodistribution [29]: 0.13%
Biodistribution [30]: 0.02 %ID·kg/g
